Assays:
Format in all cases: functional
OVCAR-5 = assay: Growth inhibition of human OVCAR5 cells after 48 hrs by sulforhodamine B assay; conditions: OVCAR-5, 48 h
In short: (§1)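 NCI 60-human-tumor-cell-line panel, with compounds tested over a 5-log dose range. Values are taken from dose-response curves as log10 molar concentrations: GI50 is 50% net growth inhibition, TGI is total growth inhibition, and LC50 is 50% net cell death.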

COLO 205 = assay: Growth inhibition of human COLO205 cells after 48 hrs by sulforhodamine B assay; conditions: COLO 205, 48 h; in short: as §1
HCT-116 = assay: Growth inhibition of human HCT116 cells after 48 hrs by sulforhodamine B assay; conditions: HCT-116, 48 h; in short: as §1
UO-31 = assay: Growth inhibition of human UO31 cells after 48 hrs by sulforhodamine B assay; conditions: UO-31, 48 h
In short: (§2)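 Run in the NCI 60-human-tumour-cell-line panel, tested over a 5-log dose range. Dose–response curves gave three values per cell line, each as a log10 molar concentration: GI50 (50% inhibition of net cell growth), TGI (total inhibition of net growth) and LC50 (50% net cell death). The mean graph midpoint is the arithmetic mean over all lines, with insensitive lines entered at the highest concentration tested.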

SW-620 = assay: Growth inhibition of human SW620 cells after 48 hrs by sulforhodamine B assay; conditions: SW-620, 48 h; in short: as §2
U-251 = assay: Growth inhibition of human U251 cells after 48 hrs by sulforhodamine B assay; conditions: U-251, 48 h; in short: as §2
NCI-H322M = assay: Growth inhibition of human NCI-H322M cells after 48 hrs by sulforhodamine B assay; in short: as §1
NCI/ADR-RES = assay: Growth inhibition of human NCI/ADR-RES cells after 48 hrs by sulforhodamine B assay; in short: as §1
TK-10 = assay: Growth inhibition of human TK10 cells after 48 hrs by sulforhodamine B assay; conditions: TK-10, 48 h; in short: as §2
SNB-19 = assay: Growth inhibition of human SNB19 cells after 48 hrs by sulforhodamine B assay; conditions: SNB-19, 48 h; in short: as §2
HL-60(TB) = assay: Growth inhibition of human HL-60(TB) cells after 48 hrs by sulforhodamine B assay; conditions: HL-60, 48 h
In short: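 Tested only on compounds active in a three-line prescreen, in the NCI 60-human-tumour-cell-line panel over a 5-log dose range. Values come from dose–response curves as log10 molar GI50, the concentration inhibiting 50% net cell growth. Log10 TGI (total growth inhibition) and log10 LC50 (50% net cell death) were derived too. Mean graph midpoints include insensitive lines at the highest concentration tested.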

K562 = assay: Growth inhibition of human K562 cells after 48 hrs by sulforhodamine B assay; conditions: K562, 48 h; in short: as §1
SF-295 = assay: Growth inhibition of human SF295 cells after 48 hrs by sulforhodamine B assay; conditions: SF-295, 48 h; in short: as §1
MDA-MB-435 = assay: Growth inhibition of human MDA-MB-435 cells after 48 hrs by sulforhodamine B assay; conditions: MDA-MB-435, 48 h; in short: as §1
CAKI-1 = assay: Growth inhibition of human Caki1 cells after 48 hrs by sulforhodamine B assay; conditions: CAKI-1, 48 h; in short: as §1
A549 = assay: Growth inhibition of human A549 cells after 48 hrs by sulforhodamine B assay; conditions: A549, 48 h; in short: as §1
OVCAR-8 = assay: Growth inhibition of human OVCAR8 cells after 48 hrs by sulforhodamine B assay; conditions: OVCAR-8, 48 h; in short: as §1
OVCAR-4 = assay: Growth inhibition of human OVCAR4 cells after 48 hrs by sulforhodamine B assay; conditions: OVCAR-4, 48 h; in short: as §1
786-0 = assay: Growth inhibition of human 786-0 cells after 48 hrs by sulforhodamine B assay; conditions: 786-0, 48 h; in short: as §1
[1] = Growth inhibition of human […] cells after 48 hrs by sulforhodamine B assay; in short: as §1
NCI-H23 = assay: Growth inhibition of human NCI-H23 cells after 48 hrs by sulforhodamine B assay; conditions: NCI-H23, 48 h; in short: as §1
UACC-257 = assay: Growth inhibition of human UACC257 cells after 48 hrs by sulforhodamine B assay; conditions: UACC-257, 48 h; in short: as §2
NCI-H522 = assay: Growth inhibition of human NCI-H522 cells after 48 hrs by sulforhodamine B assay; conditions: NCI-H522, 48 h; in short: as §1
OVCAR-3 = assay: Growth inhibition of human OVCAR-3 cells after 48 hrs by sulforhodamine B assay; conditions: OVCAR-3, 48 h; in short: as §1
MDA-MB-231 = assay: Growth inhibition of human MDA-MB-231 cells after 48 hrs by sulforhodamine B assay; conditions: MDA-MB-231, 48 h; in short: as §1
M14 = assay: Growth inhibition of human M14 cells after 48 hrs by sulforhodamine B assay; conditions: M14, 48 h; in short: as §1
SK-OV-3 = assay: Growth inhibition of human SKOV3 cells after 48 hrs by sulforhodamine B assay; conditions: SK-OV-3, 48 h; in short: as §1
HOP-62 = assay: Growth inhibition of human HOP62 cells after 48 hrs by sulforhodamine B assay; conditions: HOP-62, 48 h; in short: as §1
[2] = read-out: pLC50 (the source's name) (converted)

Nc1cc(N)c2nc(-c3ccccc3)c(Oc3ccc(Cl)c(Cl)c3)nc2c1
GI50 (OVCAR-5): 25.1 µM | CC50 (OVCAR-5; [2]): > 100 µM | TGI (OVCAR-5; read-out: pTGI (converted)): 58.9 µM | GI50 (COLO 205): 20.4 µM | LC50 (50% net cell kill) (COLO 205): > 100 µM | TGI (COLO 205; read-out: pTGI (converted)): 67.6 µM | GI50 (HCT-116): 15.8 µM | LC50 (concentration causing 50% net cell death) (HCT-116): > 100 µM | TGI (HCT-116; read-out: pTGI (converted)): 47.9 µM | GI50 (UO-31): 4.07 µM | CC50 (UO-31; [2]): > 100 µM | TGI (UO-31; read-out: pTGI (converted)): > 100 µM | GI50 (SW-620): 9.77 µM | CC50 (SW-620; [2]): 91.2 µM | TGI (SW-620; read-out: pTGI (converted)): 30.2 µM | GI50 (U-251): 12 µM | LC50 (50% net cell kill) (U-251): 83.2 µM | TGI (U-251; read-out: pTGI (converted)): 31.6 µM | GI50 (NCI-H322M): 21.4 µM | LC50 (NCI-H322M): > 100 µM | TGI (NCI-H322M; read-out: pTGI (converted)): 58.9 µM | GI50 (NCI/ADR-RES): 11.7 µM | CC50 (NCI/ADR-RES; [2]): > 100 µM | TGI (NCI/ADR-RES; read-out: pTGI (converted)): 36.3 µM | GI50 (TK-10): 24.5 µM | CC50 (TK-10; [2]): > 100 µM | TGI (TK-10; read-out: pTGI (converted)): 63.1 µM | GI50 (SNB-19): 20.9 µM | LC50 (SNB-19): > 100 µM | TGI (SNB-19; read-out: pTGI (converted)): 52.5 µM | GI50 (HL-60(TB)): 5.13 µM | LC50 (HL-60(TB)): > 100 µM | TGI (HL-60(TB); read-out: pTGI (converted)): > 100 µM | GI50 (K562): 3.55 µM | LC50 (K562): > 100 µM | TGI (K562; read-out: pTGI (converted)): > 100 µM | GI50 (SF-295): 13.8 µM | LC50 (50% net cell kill) (SF-295): 69.2 µM | TGI (SF-295; read-out: pTGI (converted)): 30.9 µM | GI50 (MDA-MB-435): 5.01 µM | CC50 (MDA-MB-435; [2]): 93.3 µM | TGI (MDA-MB-435; read-out: pTGI (converted)): 20.9 µM | GI50 (CAKI-1): 15.8 µM | CC50 (CAKI-1; [2]): > 100 µM | TGI (CAKI-1; read-out: pTGI (converted)): > 100 µM | GI50 (A549): 18.2 µM | LC50 (A549): > 100 µM | TGI (A549; read-out: pTGI (converted)): 43.7 µM | GI50 (OVCAR-8): 28.2 µM | CC50 (OVCAR-8; [2]): > 100 µM | TGI (OVCAR-8; read-out: pTGI (converted)): 89.1 µM | GI50 (OVCAR-4): 33.1 µM | CC50 (OVCAR-4; [2]): > 100 µM | TGI (OVCAR-4; read-out: pTGI (converted)): > 100 µM | GI50 (786-0): 12.6 µM | CC50 (786-0; [2]): > 100 µM | TGI (786-0; read-out: pTGI (converted)): 44.7 µM | GI50 [1]: 3.47 µM | LC50 [1]: > 100 µM | TGI ([1]; read-out: pTGI (converted)): > 100 µM | GI50 (NCI-H23): 15.5 µM | LC50 (50% net cell kill concentration) (NCI-H23): > 100 µM | TGI (NCI-H23; read-out: pTGI (converted)): 39.8 µM | GI50 (UACC-257): 28.2 µM | CC50 (UACC-257; [2]): > 100 µM | TGI (UACC-257; read-out: pTGI (converted)): 87.1 µM | GI50 (NCI-H522): 8.32 µM | LC50 (NCI-H522): > 100 µM | TGI (NCI-H522; read-out: pTGI (converted)): 33.9 µM | GI50 (OVCAR-3): 10.7 µM | CC50 (OVCAR-3; [2]): 66.1 µM | TGI (OVCAR-3; read-out: pTGI (converted)): 26.9 µM | GI50 (MDA-MB-231): 10.2 µM | CC50 (MDA-MB-231; [2]): 66.1 µM | TGI (MDA-MB-231; read-out: pTGI (converted)): 26.3 µM | GI50 (M14): 14.1 µM | CC50 (M14; [2]): > 100 µM | TGI (M14; read-out: pTGI (converted)): 70.8 µM | GI50 (SK-OV-3): 24 µM | CC50 (SK-OV-3; [2]): > 100 µM | TGI (SK-OV-3; read-out: pTGI (converted)): 66.1 µM | GI50 (HOP-62): 17 µM | LC50 (HOP-62): 85.1 µM | TGI (HOP-62; read-out: pTGI (converted)): 38 µM

Source: ChEMBL document CHEMBL1137710, “Synthesis and in vitro antitumor activity of new quinoxaline derivatives” (2009)
